Measured values as given in ChEMBL document CHEMBL4177588, “Synthesis, biological evaluation, and metabolic stability of chlorogenic acid derivatives possessing thiazole as potent inhibitors of α-MSH-stimulated melanogenesis” (Bioorg Med Chem Lett, 2017).

What was measured:
[1] = Drug metabolism in human liver microsomes assessed as compound oxidation at 1 uM measured after 5 mins in absence of NADPH by Q-TOF LC-MS/MS analysis; assay type: ADME, microsome
[2] = Drug metabolism in human liver S9 fraction assessed as UGT-mediated compound glucuronidation by measuring M2 formation at 1 uM pretreated for 5 mins followed by NADPH/UDPGA/ PAPS addition by Q-TOF LC-MS/MS analysis; assay type: ADME, subcellular; settings: s9, 1 µM
How it was run: (§1)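 Human liver S9 fraction (1 mg/mL) in 50 mM Tris buffer, pH 7.5, fortified with NADPH (1 mM), UDPGA and PAPS to support oxidative, glucuronidation and sulfation pathways. Parent loss and metabolites were analysed by Q-TOF LC-MS/MS.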

[3] = Drug metabolism in human liver S9 fraction assessed as SULT-mediated compound sulfation by measuring M1 formation at 1 uM pretreated for 5 mins followed by NADPH/UDPGA/ PAPS addition by Q-TOF LC-MS/MS analysis; assay type: ADME, subcellular; settings: s9, 1 µM; how it was run: as §1
[4] = Half-life in human liver S9 fraction at 1 uM pretreated for 5 mins followed by NADPH/UDPGA/ PAPS addition by Q-TOF LC-MS/MS analysis; assay type: ADME, subcellular; how it was run: as §1
B16 = experiment: Inhibition of alpha-MSH stimulated melanogenesis in mouse B16 cells; assay type: functional, cell-based
[5] = Drug metabolism in human liver S9 fraction assessed as compound oxidation by measuring 4-[2-(4-Trifluoromethyl-benzylamino)-thiazol-4-yl]-benzene-1,2-diol formation at 1 uM pretreated for 5 mins followed by NADPH/UDPGA/ PAPS addition by Q-TOF LC-MS/MS analysis; assay type: ADME, subcellular; settings: s9, 1 µM; how it was run: as §1
[6] = Drug metabolism in human liver S9 fraction assessed as UGT-mediated compound glucuronidation by measuring M4 formation at 1 uM pretreated for 5 mins followed by NADPH/UDPGA/ PAPS addition by Q-TOF LC-MS/MS analysis; assay type: ADME, subcellular; settings: s9, 1 µM; how it was run: as §1
[7] = Drug metabolism in human liver S9 fraction assessed as compound oxidation by measuring (4-Benzo[1,3]dioxol-5-yl-1-oxo-thiazol-2-yl)-(4-trifluoromethyl-benzyl)-amine formation at 1 uM pretreated for 5 mins followed by NADPH/UDPGA/ PAPS addition by Q-TOF LC-MS/MS analysis; assay type: ADME, subcellular; settings: s9, 1 µM; how it was run: as §1
[8] = Drug metabolism in human liver S9 fraction assessed as SULT-mediated compound sulfation by measuring M3 formation at 1 uM pretreated for 5 mins followed by NADPH/UDPGA/ PAPS addition by Q-TOF LC-MS/MS analysis; assay type: ADME, subcellular; settings: s9, 1 µM; how it was run: as §1
[9] = Drug metabolism in human liver S9 fraction treated with 4-(Benzo[d][1,3]dioxol-5-yl)-N-(4-(trifluoromethyl)benzyl)thiazol-2-amine assessed as metabolite formation at 1 uM pretreated for 5 mins followed by NADPH/UDPGA/ PAPS addition by Q-TOF LC-MS/MS analysis; assay type: ADME, subcellular; settings: s9, 1 µM; how it was run: as §1

IC50 (B16) [µM]	other results	SMILES
	Drug metabolism [1]: Metabolite_Detected; Drug metabolism [2]: Metabolite_Detected; Drug metabolism [3]: Metabolite_Detected; half-life at 1 µM [4]: 5 min	O=C(/C=C/c1ccc(O)c(O)c1)NCc1ccc(C(F)(F)F)cc1
> 50		Oc1ccc(-c2csc(NCc3cccc(Cl)c3)n2)cc1O
0.9	Drug metabolism [5]: Metabolite_Detected; Drug metabolism [6]: Metabolite_Detected; Drug metabolism [7]: Metabolite_Detected; Drug metabolism [8]: Metabolite_Detected; half-life at 1 µM [4]: 69.3 min	FC(F)(F)c1ccc(CNc2nc(-c3ccc4c(c3)OCO4)cs2)cc1
32.7	Drug metabolism [9]: Metabolite_Detected	Oc1ccc(-c2csc(NCc3ccc(C(F)(F)F)cc3)n2)cc1O
11.1		c1ccc(CNc2nc(-c3ccc4c(c3)OCO4)cs2)cc1
2		Oc1ccc(-c2csc(NCc3ccccc3Cl)n2)cc1O
13.2		Clc1cccc(CNc2nc(-c3ccc4c(c3)OCO4)cs2)c1
1.8		Oc1ccc(-c2csc(NCc3cccc(C(F)(F)F)c3)n2)cc1O
15.3		FC(F)(F)c1cccc(CNc2nc(-c3ccc4c(c3)OCO4)cs2)c1
37.9		Clc1ccc(CNc2nc(-c3ccc4c(c3)OCO4)cs2)cc1
11.5		Oc1ccc(-c2csc(NCc3ccc(Cl)cc3)n2)cc1O
	Drug metabolism [9]: Metabolite_Detected	[O-][s+]1cc(-c2ccc3c(c2)OCO3)nc1NCc1ccc(C(F)(F)F)cc1 (stereo not given)
12.4		Clc1ccccc1CNc1nc(-c2ccc3c(c2)OCO3)cs1
2.6		Oc1ccc(-c2csc(NCc3ccccc3C(F)(F)F)n2)cc1O
9.6		FC(F)(F)c1ccccc1CNc1nc(-c2ccc3c(c2)OCO3)cs1
2.1		Oc1ccc(-c2csc(NCc3ccccc3)n2)cc1O
